Structures can show the parent of a compound that is named as a salt. Residues, ends and D or L forms follow the SMILES beside them. *: point of attachment. Cbz = O=C(OCc1ccccc1)*
How the values were obtained:
[1] = cited from earlier work; for ability to penetrate the blood-brain barrier: positive controls of PAMPA
proteasome activity = experiment: Proteasome activity in mouse tissue lysates after intraperitoneal injection; settings: in vivo
[2] = target: proteasome (chymotrypsin-like) activity (Mus musculus, UniProt O55234); experiment: Proteasome peptidase activity in mouse brain lysates with inhibitor; assay type: biochemical; settings: brains of 3-month-old mice, replicate samples incubated with inhibitor
In short: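 Mouse brain tissue lysed mechanically in reaction buffer, with buffer volume scaled to tissue weight; the supernatant was assayed. ATP-stimulated activity used 50 mM tris-HCl pH 7.8 with 1 mM MgCl2, 0.5 mM ATP and 1 mM DTT. ATP-independent activity used 50 mM tris-HCl pH 8.0 with 1 mM MgCl2 and 1 mM DTT. Proteasome inhibitor (1 μM) was added 5 min before starting with 50 μM Suc-LLVY-AMC.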

Compound | ability to penetrate the blood-brain barrier [1] | further results
CC(C)NCC(O)COc1cccc2ccccc12 (stereo not drawn) [propranolol, Propranolol hydrochloride] | known for their ability to penetrate the blood-brain barrier | –
CC(C)C[C@@H](C=O)NC(=O)[C@H](CC(C)C)NC(=O)[C@H](CC(C)C)NC(=O)OCc1ccccc1 [MG132, N-carbobenzyloxy-L-leucyl-L-leucyl-L-leucinal] (Cbz-Leu-Leu-Leu-aldehyde) | – | effect of inhibitor on the TAT1-8,9TOD-induced increase of proteasome activity (proteasome activity): could be blocked
NCCc1ccc(O)c(O)c1 [Dopamine, Dopamine hydrobromide] | – | ability to cross the blood-brain barrier ([1]; negative control of PAMPA): unable to efficiently cross the blood-brain barrier
dermorphin | known for their ability to penetrate the blood-brain barrier | –
CC(C)C[C@H](NC(=O)[C@H](Cc1ccccc1)NC(=O)c1cnccn1)B(O)O [bortezomib] | – | effect of inhibitor on increased proteasome activity of NSE-PSMB5 mouse brains [2]: blocked
Tat^47–57: HIV-1 Tat-derived peptide, synthesized in-house, positive control of PAMPA | known for their ability to penetrate the blood-brain barrier | –

From PMC9177073 (Science Advances, 2022)
